Source: ChEMBL document CHEMBL3817745, “Structure-Activity Relationship for the 4(3H)-Quinazolinone Antibacterials” (J Med Chem, 2016)
≈ marks a conversion by molar mass, not a printed value. Calls of active or inactive are those of the source. The calls are words filed in the database; no cut-off is given here.

Legend:
Staphylococcus aureus [1] = test: Antibacterial activity against methicillin-susceptible Staphylococcus aureus ATCC 29213 incubated for 16 to 20 hrs by microdilution method; assay type: functional
Mus musculus = test: AUC (0 to last) in ICR mouse peritonitis model infected with methicillin resistant Staphylococcus aureus ATCC 27660 at 10 mg/kg, iv administered as single dose measured up to 8 hrs by UPLC analysis; assay type: ADME, organism-based; design: dose 10 mg/kg, time 0 - last, route intravenous; conditions: in vivo, 8 h
Method in brief: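 Fast PK: female ICR mice (n = 2 per time point) given single tail-vein iv injection at 5, 10 or 20 mg/kg in 25% DMSO/65% propylene glycol/10% water (2.5, 5 or 10 mg/mL); terminal cardiac blood at 5 min, 40 min, 2, 4, 8 h; plasma analysed by UPLC with internal standard calibration.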

HepG2 = test: Cytotoxicity against human HepG2 cells incubated for 16 hrs by XTT assay; assay type: cell-based; conditions: HepG2, 16 h
Method in brief: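 HepG2 cells were tested with an XTT viability read-out, in triplicate. IC50 was obtained by nonlinear regression.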

[2] = Hemolytic activity against human RBC at 64 ug/ml relative to control; assay type: ADME, cell-based, Erythrocyte; conditions: erythrocyte
Method in brief: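 Hemolysis was measured at a fixed 64 μg/mL on a 10% red-cell suspension from heparinized human blood. Triton-X served as the positive control, and results are given as percent hemolysis.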

Enterococcus faecium = test: Antibacterial activity against Enterococcus faecium NCTC 7171 incubated for 16 to 20 hrs by microdilution method; assay type: functional
Method in brief: (§1)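 CLSI broth microdilution. 2-fold serial dilutions were made in cation-adjusted Mueller–Hinton broth, with 5% lysed horse blood added for Streptococcus strains, in triplicate. Inoculum 5×10^5 CFU/mL. Plates incubated 36 °C for 16–20 h. MIC taken as the lowest concentration visibly inhibiting growth.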

Klebsiella pneumoniae = test: Antibacterial activity against Klebsiella pneumoniae ATCC 700603 incubated for 16 to 20 hrs by microdilution method; assay type: functional; method in brief: as §1
Acinetobacter baumannii = test: Antibacterial activity against Acinetobacter baumannii ATCC 17961 incubated for 16 to 20 hrs by microdilution method; assay type: functional; method in brief: as §1
Pseudomonas aeruginosa = test: Antibacterial activity against Pseudomonas aeruginosa […] incubated for 16 to 20 hrs by microdilution method; assay type: functional; method in brief: as §1
Escherichia coli = test: Antibacterial activity against Escherichia coli ATCC 25922 incubated for 16 to 20 hrs by microdilution method; assay type: functional; method in brief: as §1
Klebsiella aerogenes = test: Antibacterial activity against Enterobacter aerogenes ATCC 35029 incubated for 16 to 20 hrs by microdilution method; assay type: functional; method in brief: as §1
Staphylococcus aureus [3] = test: Antibacterial activity against methicillin-resistant Staphylococcus aureus NRS70 in ICR mouse neutropenic thigh infection model assessed as reduction in bacterial load at 20 mg/kg, sc tid administered every 8 hrs starting from 1 hr post infection and measured 7 hrs post last dose; assay type: functional, organism-based
Method in brief: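 Female ICR mice (n = 8 per group) made neutropenic with ip cyclophosphamide 200 mg/kg at 4 days and 1 day pre-infection; 100 μL NRS70 (~1×10^6 CFU/mL in brain–heart infusion) injected im into right thigh; sc doses at 1, 9, 17 h; thighs harvested at 24 h, homogenized, plated in triplicate on LB agar; log10 CFU/g.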

Staphylococcus aureus [4] = test: Antibacterial activity against Staphylococcus aureus COL expressing pbpA antisense plasmid assessed as increase in zone of inhibition after 18 to 20 hrs in presence of xylose; assay type: functional, organism-based
Method in brief: (§2)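 MRSA COL strains carrying pbpA, pbp2, mecA or pbp3 under antisense control were grown overnight on agar with 34 μg/mL chloramphenicol. Molten chloramphenicol agar with 0 or 50 mM xylose was seeded at 1×10^7 CFU/mL and set. Compound (10 μL) was spotted on the agar, and plates were incubated 36 °C for 18–20 h. Susceptibility with and without xylose induction was compared.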

Staphylococcus aureus [5] = test: Antibacterial activity against Staphylococcus aureus COL expressing pbp2a antisense plasmid assessed as increase in zone of inhibition after 18 to 20 hrs in presence of xylose; assay type: functional, organism-based; method in brief: as §2
Staphylococcus aureus [6] = test: Antibacterial activity against Staphylococcus aureus COL expressing pbp2 antisense plasmid assessed as increase in zone of inhibition after 18 to 20 hrs in presence of xylose; assay type: functional, organism-based; method in brief: as §2
Staphylococcus aureus [7] = test: Antibacterial activity against Staphylococcus aureus COL expressing pbp3 antisense plasmid assessed as increase in zone of inhibition after 18 to 20 hrs in presence of xylose; assay type: functional, organism-based; method in brief: as §2

CS(=O)(=O)Nc1cccc(-n2c(/C=C/c3ccc(F)cc3)nc3ccccc3c2=O)c1
MIC (Staphylococcus aureus [1]): 0.125 µg/mL (≈ 0.287 µM)
AUClast (Mus musculus): 819 µg·min/mL
IC50 (HepG2): 66 µg/mL (≈ 152 µM)
Activity [2]: < 1%
MIC (Enterococcus faecium): ≥ 8 µg/mL
MIC (Klebsiella pneumoniae): ≥ 16 µg/mL
MIC (Acinetobacter baumannii): ≥ 16 µg/mL
MIC (Pseudomonas aeruginosa): ≥ 16 µg/mL
MIC (Escherichia coli): ≥ 16 µg/mL
MIC (Klebsiella aerogenes): ≥ 16 µg/mL

N#Cc1ccc(/C=C/c2nc3ccccc3c(=O)n2-c2cccc(C(=O)NCCO)c2)cc1
MIC (Staphylococcus aureus [1]): 1 µg/mL (≈ 2.29 µM)
AUClast (Mus musculus): 425 µg·min/mL
IC50 (HepG2): 70.2 µg/mL (≈ 161 µM)
Activity [2]: < 1%
MIC (Enterococcus faecium): ≥ 8 µg/mL
MIC (Klebsiella pneumoniae): ≥ 16 µg/mL
MIC (Acinetobacter baumannii): ≥ 16 µg/mL
MIC (Pseudomonas aeruginosa): ≥ 16 µg/mL
MIC (Escherichia coli): ≥ 16 µg/mL
MIC (Klebsiella aerogenes): ≥ 16 µg/mL

C#Cc1ccc(/C=C/c2nc3ccccc3c(=O)n2-c2cccc(C(=O)O)c2)cc1
Activity (Staphylococcus aureus [3]): Active
Activity (Staphylococcus aureus [4]): Active
Activity (Staphylococcus aureus [5]): Active
Activity (Staphylococcus aureus [6]): inactive
Activity (Staphylococcus aureus [7]): inactive

CC(=O)Nc1cccc(-n2c(/C=C/c3ccc(F)cc3)nc3ccccc3c2=O)c1
MIC (Staphylococcus aureus [1]): 1 µg/mL (≈ 2.5 µM)
AUClast (Mus musculus): 284 µg·min/mL
IC50 (HepG2): 46.6 µg/mL (≈ 117 µM)
Activity [2]: 3.6%
MIC (Enterococcus faecium): ≥ 8 µg/mL
MIC (Klebsiella pneumoniae): ≥ 16 µg/mL
MIC (Acinetobacter baumannii): ≥ 16 µg/mL
MIC (Pseudomonas aeruginosa): ≥ 16 µg/mL
MIC (Escherichia coli): ≥ 16 µg/mL
MIC (Klebsiella aerogenes): ≥ 16 µg/mL
